ChEMBL document CHEMBL4689842, “EUbOPEN Chemogenomics Library wave 1” (2021)
Where “and” joins values, the source holds several entries; their conditions need not be identical. Equal entries are not always repeated.

What was measured:
U2OS [1] = assay: Multiplex assay against U2OS; type: toxicity, cell-based; details: human
Outline: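 Hoechst33342, BioTracker Green Microtubule Cytoskeleton Dye, MitoTracker Red and Annexin V Alexa Fluor 680 were added to live cells at seeding, and imaging on a CQ1 microscope at 37°C and 5% CO2 followed compound addition. Gating by CellPathfinder machine learning separated cells into Hoechst high-intensity objects or normal cells, then normal cells into healthy, pyknosed or fragmented nuclei, then pyknosed cells into mitotic or apoptotic. Per cents of healthy-nucleus cells are reported for the tubulin, mitochondrial-mass and membrane-permeability phenotypes.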

U2OS [2] = assay: Incucyte cell viability with U2OS; type: toxicity, cell-based; details: human, 10 µM, compound concentration 10 uM; also: filed as whole numbers so only -1 and 0 and 1 occur
[3] = 12 h, 1 µM, compound concentration 1 uM, replicate 1
[4] = 12 h, 1 µM, compound concentration 1 uM, replicate 2
[5] = 12 h, 10 µM, compound concentration 10 uM, replicate 1
[6] = 12 h, 10 µM, compound concentration 10 uM, replicate 2
[7] = 24 h, 1 µM, compound concentration 1 uM, replicate 1
[8] = 24 h, 1 µM, compound concentration 1 uM, replicate 2
[9] = 24 h, 10 µM, compound concentration 10 uM, replicate 1
[10] = 24 h, 10 µM, compound concentration 10 uM, replicate 2
[11] = 48 h, 1 µM, compound concentration 1 uM, replicate 1
[12] = 48 h, 1 µM, compound concentration 1 uM, replicate 2
[13] = 48 h, 10 µM, compound concentration 10 uM, replicate 1
[14] = 48 h, 10 µM, compound concentration 10 uM, replicate 2

For CS(=O)(=O)N1CCCC(NC(=O)[C@H](CCC2CCCCC2)NC(=O)c2ccc(CNC(=O)c3cnc4ccccn34)cc2)C1 (stereo partly specified) [SR-302], the “Population Apoptotic (%)” value (U2OS [1]; [3]) was 41% [middle of 4 runs], the “Population Fragmented Nuclei (%)” value (U2OS [1]; [3]) was 2% and 6% and 10% and 5% and the “Population Healthy Nuclei (%)” value (U2OS [1]; [3]) was 92% and 78% and 82%. The “Population Membrane Permeable-Phenotype (%)” value (U2OS [1]; [3]) was 12% and 6% and 4%, the “Population Mitotic Cells (%)” value (U2OS [1]; [3]) was 80% and 39% and 58% and the “Population Normal (%)” value (U2OS [1]; [3]) was 95% and 97% and 96% and 92%. For the same molecule, the “Population Pyknosed Nuclei (%)” value (U2OS [1]; [3]) was 5% and 10% and 11%, the “Population Tubulin-Different-Phenotype (%)” value (U2OS [1]; [3]) was 18% and 32% and 29% and the “Total Cell Count” value (U2OS [1]; [3]) was 258 [middle of 4 runs]. For the same molecule, the “Population Fragmented Nuclei (%)” value (U2OS [1]; [4]) was 8% and 12%, the “Population Healthy Nuclei (%)” value (U2OS [1]; [4]) was 90% and 83% and 81% and 76% and the “Population Hoechst High Intensity Objects (%)” value (U2OS [1]; [4]) was 10% and 6% and 16%. The “Population Membrane Permeable-Phenotype (%)” value (U2OS [1]; [4]) was 7% [middle of 4 runs], the “Population Mitotic Cells (%)” value (U2OS [1]; [4]) was 100% and 60% and 66% and the “Population Normal (%)” value (U2OS [1]; [4]) was 89% and 93% and 83%. For the same molecule, the “Population Pyknosed Nuclei (%)” value (U2OS [1]; [4]) was 8% [middle of 4 runs], the “Population Tubulin-Different-Phenotype (%)” value (U2OS [1]; [4]) was 15% and 17% and 14% and the “Total Cell Count” value (U2OS [1]; [4]) was 84 [middle of 4 runs]. For the same molecule, the “Population Apoptotic (%)” value (U2OS [1]; [5]) was 56% [middle of 4 runs], the “Population Fragmented Nuclei (%)” value (U2OS [1]; [5]) was 11% and 10% and 2% and the “Population Healthy Nuclei (%)” value (U2OS [1]; [5]) was 70% and 74% and 75% and 94%. For the same molecule, the “Population Hoechst High Intensity Objects (%)” value (U2OS [1]; [5]) was 11% and 5%, the “Population Membrane Permeable-Phenotype (%)” value (U2OS [1]; [5]) was 13% and 12% and the “Population Mitotic Cells (%)” value (U2OS [1]; [5]) was 65% [middle of 4 runs]. For the same molecule, the “Population Normal (%)” value (U2OS [1]; [5]) was 88% and 94%, the “Total Cell Count” value (U2OS [1]; [5]) was 185 [middle of 4 runs] and the “Population Fragmented Nuclei (%)” value (U2OS [1]; [6]) was 12% and 9% and 6%. The “Population Healthy Nuclei (%)” value (U2OS [1]; [6]) was 80% and 83% and 86%, the “Population Hoechst High Intensity Objects (%)” value (U2OS [1]; [6]) was 7% and 6% and 3% and the “Population Membrane Permeable-Phenotype (%)” value (U2OS [1]; [6]) was 20% [middle of 4 runs]. For the same molecule, the “Population Normal (%)” value (U2OS [1]; [6]) was 92% and 93% and 96%, the “Population Pyknosed Nuclei (%)” value (U2OS [1]; [6]) was 7% and 9% and 4% and the “Total Cell Count” value (U2OS [1]; [6]) was 92 [middle of 4 runs]. For the same molecule, the “Population Apoptotic (%)” value (U2OS [1]; [7]) was 18% and 31% and 46%, the “Population Fragmented Nuclei (%)” value (U2OS [1]; [7]) was 3% and 6% and 5% and 8% and the “Population Healthy Nuclei (%)” value (U2OS [1]; [7]) was 90% and 85% and 87% and 81%. The “Population Hoechst High Intensity Objects (%)” value (U2OS [1]; [7]) was 1% and 2% and 3%, the “Population Membrane Permeable-Phenotype (%)” value (U2OS [1]; [7]) was 7% and 6% and 2% and 1% and the “Population Mitotic Cells (%)” value (U2OS [1]; [7]) was 81% and 68% and 53%. The “Population Normal (%)” value (U2OS [1]; [7]) was 98% and 97% and 96%, the “Population Pyknosed Nuclei (%)” value (U2OS [1]; [7]) was 6% and 7% and 10% and the “Total Cell Count” value (U2OS [1]; [7]) was 310 [middle of 4 runs]. For the same molecule, the “Population Fragmented Nuclei (%)” value (U2OS [1]; [8]) was 7%, the “Population Healthy Nuclei (%)” value (U2OS [1]; [8]) was 91% and 84% and 88% and 93% and the “Population Membrane Permeable-Phenotype (%)” value (U2OS [1]; [8]) was 9% and 8% and 5%. For the same molecule, the “Population Mitotic Cells (%)” value (U2OS [1]; [8]) was 66% and 50% and 85%, the “Population Normal (%)” value (U2OS [1]; [8]) was 89% and 85% and 95% and the “Population Pyknosed Nuclei (%)” value (U2OS [1]; [8]) was 1% and 8% and 2%. The “Population Tubulin-Different-Phenotype (%)” value (U2OS [1]; [8]) was 24% [middle of 4 runs], the “Total Cell Count” value (U2OS [1]; [8]) was 97 [middle of 4 runs] and the “Population Apoptotic (%)” value (U2OS [1]; [9]) was 62% [middle of 4 runs]. For the same molecule, the “Population Fragmented Nuclei (%)” value (U2OS [1]; [9]) was 10% and 11% and 5%, the “Population Healthy Nuclei (%)” value (U2OS [1]; [9]) was 72% and 71% and 90% and the “Population Hoechst High Intensity Objects (%)” value (U2OS [1]; [9]) was 8% and 6% and 1%. The “Population Membrane Permeable-Phenotype (%)” value (U2OS [1]; [9]) was 11% and 13%, the “Population Mitotic Cells (%)” value (U2OS [1]; [9]) was 51% [middle of 4 runs] and the “Population Normal (%)” value (U2OS [1]; [9]) was 91% and 93% and 98%. For the same molecule, the “Total Cell Count” value (U2OS [1]; [9]) was 265 [middle of 4 runs], the “Population Apoptotic (%)” value (U2OS [1]; [10]) was 54% [middle of 4 runs] and the “Population Fragmented Nuclei (%)” value (U2OS [1]; [10]) was 7% and 1% and 9%. For the same molecule, the “Population Healthy Nuclei (%)” value (U2OS [1]; [10]) was 77% and 82% and 89%, the “Population Hoechst High Intensity Objects (%)” value (U2OS [1]; [10]) was 11% and 4% and 5% and the “Population Membrane Permeable-Phenotype (%)” value (U2OS [1]; [10]) was 20% and 16% and 12%. The “Population Mitotic Cells (%)” value (U2OS [1]; [10]) was 60% [middle of 4 runs], the “Population Normal (%)” value (U2OS [1]; [10]) was 88% and 95% and 94% and the “Population Pyknosed Nuclei (%)” value (U2OS [1]; [10]) was 15% and 13%. For the same molecule, the “Total Cell Count” value (U2OS [1]; [10]) was 91 [middle of 4 runs], the “Population Apoptotic (%)” value (U2OS [1]; [11]) was 40% and 44% and 37% and the “Population Fragmented Nuclei (%)” value (U2OS [1]; [11]) was 4% and 1% and 2%. For the same molecule, the “Population Healthy Nuclei (%)” value (U2OS [1]; [11]) was 92% and 90%, the “Population Hoechst High Intensity Objects (%)” value (U2OS [1]; [11]) was 1% and 0% and the “Population Membrane Permeable-Phenotype (%)” value (U2OS [1]; [11]) was 2%. The “Population Mitochondria Different-Phenotype (%)” value (U2OS [1]; [11]) was 15% and 9% and 7%, the “Population Mitotic Cells (%)” value (U2OS [1]; [11]) was 60% and 56% and 62% and the “Population Normal (%)” value (U2OS [1]; [11]) was 98% and 99%. The “Population Pyknosed Nuclei (%)” value (U2OS [1]; [11]) was 6% and 5%, the “Population Tubulin-Different-Phenotype (%)” value (U2OS [1]; [11]) was 40% and 18% and 46% and the “Total Cell Count” value (U2OS [1]; [11]) was 466 and 472. For the same molecule, the “Population Fragmented Nuclei (%)” value (U2OS [1]; [12]) was 6% and 3%, the “Population Healthy Nuclei (%)” value (U2OS [1]; [12]) was 84% and 88% and 91% and the “Population Hoechst High Intensity Objects (%)” value (U2OS [1]; [12]) was 9% and 2%. For the same molecule, the “Population Membrane Permeable-Phenotype (%)” value (U2OS [1]; [12]) was 7% and 4% and 1%, the “Population Mitochondria Different-Phenotype (%)” value (U2OS [1]; [12]) was 11% and 5% and the “Population Mitotic Cells (%)” value (U2OS [1]; [12]) was 44% and 91% and 66%. The “Population Normal (%)” value (U2OS [1]; [12]) was 90% and 97%, the “Population Pyknosed Nuclei (%)” value (U2OS [1]; [12]) was 9% and 8% and the “Population Tubulin-Different-Phenotype (%)” value (U2OS [1]; [12]) was 30% and 26% and 12%. The “Total Cell Count” value (U2OS [1]; [12]) was 93 and 189 and 109, the “Population Apoptotic (%)” value (U2OS [1]; [13]) was 70% and 57% and the “Population Fragmented Nuclei (%)” value (U2OS [1]; [13]) was 10%. The “Population Healthy Nuclei (%)” value (U2OS [1]; [13]) was 74% and 73% and 72%, the “Population Hoechst High Intensity Objects (%)” value (U2OS [1]; [13]) was 8% and the “Population Membrane Permeable-Phenotype (%)” value (U2OS [1]; [13]) was 7% and 4%. The “Population Mitochondria Different-Phenotype (%)” value (U2OS [1]; [13]) was 39% and 36% and 30%, the “Population Mitotic Cells (%)” value (U2OS [1]; [13]) was 29% and 42% and the “Population Normal (%)” value (U2OS [1]; [13]) was 91%. For the same molecule, the “Population Pyknosed Nuclei (%)” value (U2OS [1]; [13]) was 16% and 17%, the “Population Tubulin-Different-Phenotype (%)” value (U2OS [1]; [13]) was 40% and 38% and 30% and the “Total Cell Count” value (U2OS [1]; [13]) was 243 and 658 and 261. The “Population Apoptotic (%)” value (U2OS [1]; [14]) was 76% and 46% and 90%, the “Population Fragmented Nuclei (%)” value (U2OS [1]; [14]) was 9% and 6% and 8% and the “Population Healthy Nuclei (%)” value (U2OS [1]; [14]) was 75% and 79% and 80%. The “Population Hoechst High Intensity Objects (%)” value (U2OS [1]; [14]) was 7% and 5% and 1%, the “Population Membrane Permeable-Phenotype (%)” value (U2OS [1]; [14]) was 20% and 16% and the “Population Mitochondria Different-Phenotype (%)” value (U2OS [1]; [14]) was 59% and 41% and 44%. For the same molecule, the “Population Normal (%)” value (U2OS [1]; [14]) was 92% and 94% and 98%, the “Population Pyknosed Nuclei (%)” value (U2OS [1]; [14]) was 15% and 13% and 10% and the “Population Tubulin-Different-Phenotype (%)” value (U2OS [1]; [14]) was 48% and 33% and 39%. For the same molecule, the “Total Cell Count” value (U2OS [1]; [14]) was 146 and 92 and 114, the “Growth Rate” value (U2OS [2]; 0 h, replicate number 1, timepoint 0 hours) was 0 and the “Growth Rate” value (U2OS [2]; 6 h, replicate number 1, timepoint 6 hours) was 1. The “Growth Rate” value (U2OS [2]; 6 h, replicate number 2, timepoint 6 hours) was 0, the “Growth Rate” value (U2OS [2]; 12 h, replicate number 1, timepoint 12 hours) was 0 and the “Growth Rate” value (U2OS [2]; 18 h, replicate number 1, timepoint 18 hours) was 0. The “Growth Rate” value (U2OS [2]; 18 h, replicate number 2, timepoint 18 hours) was 1 and the “Growth Rate” value (U2OS [2]; 24 h, replicate number 1, timepoint 24 hours) was 0.
